# Activity calls are given as the source filed them. No cut-off for these calls is given here.
# Tests used:
# Histone deacetylase 1 = Histone deacetylase 1 (Homo sapiens, UniProt Q13547); test: Inhibition of HDAC1 (unknown origin) using Ac-peptide as substrate pretreated for 15 mins followed by substrate addition and measured after 1 hr by fluorescence assay
# [1] = target: T1, Protein deacetylase HDAC6 (Homo sapiens, UniProt Q9UBN7); test: Inhibition of HDAC6 (unknown origin) using Ac-peptide as substrate pretreated for 15 mins followed by substrate addition and measured after 1 hr by fluorescence assay
# T1 sequence (Q9UBN7 whole entry): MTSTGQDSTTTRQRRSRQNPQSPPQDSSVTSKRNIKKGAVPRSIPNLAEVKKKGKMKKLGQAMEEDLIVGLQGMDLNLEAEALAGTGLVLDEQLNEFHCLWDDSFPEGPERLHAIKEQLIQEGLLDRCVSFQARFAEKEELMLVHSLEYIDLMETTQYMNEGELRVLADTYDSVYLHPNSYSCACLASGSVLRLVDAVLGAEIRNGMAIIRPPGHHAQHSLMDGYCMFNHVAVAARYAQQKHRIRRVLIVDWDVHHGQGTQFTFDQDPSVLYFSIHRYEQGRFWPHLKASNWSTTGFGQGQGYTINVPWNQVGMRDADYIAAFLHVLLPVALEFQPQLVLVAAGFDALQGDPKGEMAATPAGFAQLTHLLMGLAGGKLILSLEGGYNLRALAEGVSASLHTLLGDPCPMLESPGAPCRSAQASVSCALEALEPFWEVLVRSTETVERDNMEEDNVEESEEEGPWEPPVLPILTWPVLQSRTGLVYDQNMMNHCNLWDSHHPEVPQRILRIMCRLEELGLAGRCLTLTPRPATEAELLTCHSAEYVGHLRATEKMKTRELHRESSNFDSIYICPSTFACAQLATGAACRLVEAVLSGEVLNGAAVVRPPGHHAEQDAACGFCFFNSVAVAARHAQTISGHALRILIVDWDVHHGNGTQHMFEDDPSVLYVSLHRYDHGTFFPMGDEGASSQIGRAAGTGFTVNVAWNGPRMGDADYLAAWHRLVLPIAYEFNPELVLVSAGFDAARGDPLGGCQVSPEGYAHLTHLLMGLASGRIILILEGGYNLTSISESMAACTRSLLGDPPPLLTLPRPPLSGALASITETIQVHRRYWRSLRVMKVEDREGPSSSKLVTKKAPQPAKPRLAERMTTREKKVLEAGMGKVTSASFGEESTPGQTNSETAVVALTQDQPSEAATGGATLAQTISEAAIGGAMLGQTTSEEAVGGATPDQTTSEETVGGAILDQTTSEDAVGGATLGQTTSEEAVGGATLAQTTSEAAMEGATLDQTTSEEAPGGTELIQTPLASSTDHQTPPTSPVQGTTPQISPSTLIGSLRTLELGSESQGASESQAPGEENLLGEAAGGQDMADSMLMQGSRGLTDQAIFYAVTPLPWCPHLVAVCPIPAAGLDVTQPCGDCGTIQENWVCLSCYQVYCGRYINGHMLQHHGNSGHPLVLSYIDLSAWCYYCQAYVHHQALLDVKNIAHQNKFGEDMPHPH
# [2] = target: DNA topoisomerase 2-alpha (Homo sapiens) (UniProt P11388); test: Inhibition of human topoisomerase 2alpha expressed in Escherichia coli assessed as reduction in supercoiled pBR322 plasmid DNA relaxation at 50 to 100 uM after 10 to 15 mins by ethidium bromide staining based agarose gel electrophoresis
# Method in brief: (§1)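 Relaxation assay with 500 ng supercoiled pBR322 DNA and 1 unit of human Topo I or Topo II in reaction buffer (20 µL), run at 37 °C for 10-15 min. Reaction stopped with loading buffer, then 1% agarose gel in TAE at 80 V for 0.5 h. Gel stained with ethidium bromide and bands viewed under UV. Camptothecin (Topo I) and m-AMSA (Topo II) served as references.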
# U-937 [3] = test: Antiproliferative activity against human U937 cells after 48 hrs by MTT assay; format: functional, cell-based; conditions: U-937, 48 h
# MDA-MB-231 = test: Antiproliferative activity against human MDA-MB-231 cells after 48 hrs by MTT assay; format: functional, cell-based; conditions: MDA-MB-231, 48 h
# Method in brief: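 Cells seeded at 5-10 × 10^3 per well and left 12 h at 37 °C, then given a range of concentrations (DMSO as blank) for 48 h. MTT (5 mg/mL) added for 4 h, formazan dissolved in DMSO, absorbance read at 490 nm. IC50 taken from dose-response curves of at least three independent experiments, mean ± SD.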
# HCT-116 = test: Antiproliferative activity against human HCT116 cells after 48 hrs by MTT assay; format: functional, cell-based; conditions: HCT-116, 48 h
# Calf thymus DNA [4] = test: Binding affinity to calf thymus DNA by UV-Vis absorption spectral analysis; format: nucleic-acid assay; conditions: Bos taurus
# Method in brief: (§2)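 Compound held at 10 μM and titrated with increasing calf thymus DNA in Tris-HCl buffer (pH 7.4). UV–visible absorption spectra recorded, and absorbance changes plotted against DNA concentration.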
# [5] = target: T2, DNA topoisomerase 1 (Homo sapiens) (UniProt P11387); test: Inhibition of human topoisomerase 1 assessed as reduction in supercoiled pBR322 plasmid DNA relaxation at 100 uM after 10 to 15 mins by ethidium bromide staining based agarose gel electrophoresis; method in brief: as §1
# T2 sequence (whole entry): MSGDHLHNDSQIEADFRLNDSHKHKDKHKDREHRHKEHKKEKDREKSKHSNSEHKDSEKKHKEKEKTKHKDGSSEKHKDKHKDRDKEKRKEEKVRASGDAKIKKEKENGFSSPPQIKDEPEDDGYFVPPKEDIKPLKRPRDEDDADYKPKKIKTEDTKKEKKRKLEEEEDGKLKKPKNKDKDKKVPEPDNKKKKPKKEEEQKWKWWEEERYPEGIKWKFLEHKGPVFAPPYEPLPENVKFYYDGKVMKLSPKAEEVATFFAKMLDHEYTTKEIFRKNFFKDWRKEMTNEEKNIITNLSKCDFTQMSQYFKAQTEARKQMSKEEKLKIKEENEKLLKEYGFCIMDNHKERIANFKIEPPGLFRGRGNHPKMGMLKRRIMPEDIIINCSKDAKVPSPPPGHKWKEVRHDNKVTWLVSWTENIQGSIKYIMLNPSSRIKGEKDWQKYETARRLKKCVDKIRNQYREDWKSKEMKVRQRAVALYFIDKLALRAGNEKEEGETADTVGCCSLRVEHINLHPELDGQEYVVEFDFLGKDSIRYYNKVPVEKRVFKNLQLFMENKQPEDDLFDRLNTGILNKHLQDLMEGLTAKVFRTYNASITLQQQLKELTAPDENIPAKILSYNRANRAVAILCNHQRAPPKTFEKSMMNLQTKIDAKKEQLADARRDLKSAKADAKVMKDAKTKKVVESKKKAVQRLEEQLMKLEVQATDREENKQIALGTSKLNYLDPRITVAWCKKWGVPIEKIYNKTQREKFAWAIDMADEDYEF
# Calf thymus DNA [6] = test: Binding affinity to calf thymus DNA assessed as maximum absorption peak at 10 uM by UV-Vis absorption spectral analysis; format: nucleic-acid assay; conditions: Bos taurus; method in brief: as §2
# Calf thymus DNA [7] = test: Binding affinity to calf thymus DNA assessed as assessed as bathochromic shift at 10 uM by UV-Vis absorption spectral analysis; format: nucleic-acid assay; conditions: Bos taurus; method in brief: as §2
# U-937 [8] = test: Induction of apoptosis in human U937 cells assessed as increase in cleaved caspase 9 levels up to 2.5 uM after 36 hrs by Western blot analysis; format: functional, cell-based
# Method in brief: (§3)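 U937 cells exposed to 0, 0.1, 0.5, 1 and 2.5 μM for 36 h. Cells lysed at 0 °C for 0.5 h, protein measured by BCA, and lysates run on 12% SDS-PAGE and transferred to PVDF. Blocking in 5% milk, primary antibodies (1:1000) at 4 °C overnight, HRP secondary for 2 h, ECL detection.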
# U-937 [9] = test: Induction of apoptosis in human U937 cells assessed as increase in cleaved caspase 8 levels up to 2.5 uM after 36 hrs by Western blot analysis; format: functional, cell-based; method in brief: as §3
# U-937 [10] = test: Induction of apoptosis in human U937 cells assessed as increase in cleaved caspase 3 levels up to 2.5 uM after 36 hrs by Western blot analysis; format: functional, cell-based; method in brief: as §3
# U-937 [11] = test: Induction of apoptosis in human U937 cells assessed as increase in cleaved caspase 7 levels up to 2.5 uM after 36 hrs by Western blot analysis; format: functional, cell-based; method in brief: as §3
# Calf thymus DNA [12] = test: Binding affinity to calf thymus DNA by fluorescence emission spectral analysis; format: nucleic-acid assay; conditions: Bos taurus
# Sequence of Histone deacetylase 1 (Q13547 whole entry): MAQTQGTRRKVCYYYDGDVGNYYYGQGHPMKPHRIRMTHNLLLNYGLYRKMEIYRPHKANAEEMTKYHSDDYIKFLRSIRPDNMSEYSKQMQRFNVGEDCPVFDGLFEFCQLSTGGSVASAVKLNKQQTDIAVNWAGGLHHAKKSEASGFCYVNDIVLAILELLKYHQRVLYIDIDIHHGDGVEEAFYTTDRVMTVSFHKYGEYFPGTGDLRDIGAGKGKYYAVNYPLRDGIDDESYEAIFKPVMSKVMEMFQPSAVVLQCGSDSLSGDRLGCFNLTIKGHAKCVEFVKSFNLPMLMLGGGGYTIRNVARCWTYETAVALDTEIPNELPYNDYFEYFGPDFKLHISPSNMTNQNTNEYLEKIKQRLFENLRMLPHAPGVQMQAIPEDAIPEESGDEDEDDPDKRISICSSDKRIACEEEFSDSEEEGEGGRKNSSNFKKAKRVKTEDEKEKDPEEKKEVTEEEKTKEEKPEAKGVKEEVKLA
# Sequence of DNA topoisomerase 2-alpha (Homo sapiens) (P11388 whole entry): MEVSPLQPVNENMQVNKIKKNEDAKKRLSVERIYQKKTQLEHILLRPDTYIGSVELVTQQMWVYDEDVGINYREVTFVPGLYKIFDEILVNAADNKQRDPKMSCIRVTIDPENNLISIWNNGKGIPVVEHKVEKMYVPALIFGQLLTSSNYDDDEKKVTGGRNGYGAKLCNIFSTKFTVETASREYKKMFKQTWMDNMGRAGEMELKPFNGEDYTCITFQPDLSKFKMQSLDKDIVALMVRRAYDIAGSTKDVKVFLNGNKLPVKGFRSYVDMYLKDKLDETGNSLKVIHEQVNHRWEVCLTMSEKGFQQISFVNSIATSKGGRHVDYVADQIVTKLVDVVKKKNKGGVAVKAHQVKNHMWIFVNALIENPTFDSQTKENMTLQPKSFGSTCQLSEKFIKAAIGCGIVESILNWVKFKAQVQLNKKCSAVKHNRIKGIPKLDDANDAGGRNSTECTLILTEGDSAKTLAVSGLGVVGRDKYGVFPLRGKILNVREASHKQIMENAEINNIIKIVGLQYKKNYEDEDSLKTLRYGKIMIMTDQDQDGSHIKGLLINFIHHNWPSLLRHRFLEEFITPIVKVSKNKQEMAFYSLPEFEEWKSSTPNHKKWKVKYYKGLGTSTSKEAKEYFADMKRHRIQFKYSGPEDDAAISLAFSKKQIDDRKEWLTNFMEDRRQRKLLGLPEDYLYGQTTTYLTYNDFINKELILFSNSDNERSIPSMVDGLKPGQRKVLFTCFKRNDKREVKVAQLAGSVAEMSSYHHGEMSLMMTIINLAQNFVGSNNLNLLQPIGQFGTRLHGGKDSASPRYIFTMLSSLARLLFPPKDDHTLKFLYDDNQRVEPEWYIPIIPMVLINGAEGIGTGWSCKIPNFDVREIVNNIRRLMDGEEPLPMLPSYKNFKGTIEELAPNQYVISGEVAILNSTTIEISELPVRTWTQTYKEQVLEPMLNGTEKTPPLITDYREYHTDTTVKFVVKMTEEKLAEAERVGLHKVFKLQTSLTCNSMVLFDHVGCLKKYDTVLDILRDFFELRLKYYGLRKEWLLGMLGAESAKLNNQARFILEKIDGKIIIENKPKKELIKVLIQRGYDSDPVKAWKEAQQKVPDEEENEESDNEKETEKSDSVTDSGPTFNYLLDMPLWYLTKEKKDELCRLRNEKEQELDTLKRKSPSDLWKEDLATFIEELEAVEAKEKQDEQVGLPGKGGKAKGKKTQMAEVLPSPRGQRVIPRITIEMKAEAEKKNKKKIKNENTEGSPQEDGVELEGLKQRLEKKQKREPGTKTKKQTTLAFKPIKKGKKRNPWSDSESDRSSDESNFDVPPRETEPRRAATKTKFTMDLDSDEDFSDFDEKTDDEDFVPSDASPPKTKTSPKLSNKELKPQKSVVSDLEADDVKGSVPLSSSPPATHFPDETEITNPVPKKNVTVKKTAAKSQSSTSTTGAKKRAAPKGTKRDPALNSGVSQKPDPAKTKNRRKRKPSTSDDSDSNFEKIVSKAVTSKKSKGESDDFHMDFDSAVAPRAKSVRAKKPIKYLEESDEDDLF
SMILES,IC50 (Histone deacetylase 1),IC50 [1],inhibition [2],IC50 (U-937 [3]),IC50 (MDA-MB-231),further results
O=C(CCCCCn1cc(-c2ccc(Nc3c4ccccc4nc4ccccc34)cc2)nn1)NO,8.2 nM,2.6 nM,Active,1340 nM,–,–
O=C(CCCCCCn1cc(-c2cccc(Nc3c4ccccc4nc4ccccc34)c2)nn1)NO,5.1 nM,5 nM,Active,1240 nM,–,–
O=C(CCCCCn1cc(-c2cccc(Nc3c4ccccc4nc4ccccc34)c2)nn1)NO,14.1 nM,3.4 nM,Active,2670 nM,–,–
COC(=O)CCc1ccc(Nc2c3ccccc3nc3ccccc23)cc1,–,–,–,3870 nM,–,–
COc1ccc2nc3cc(Cl)ccc3c(Nc3ccc(CCC(=O)NO)cc3)c2c1,66.2 nM,80.8 nM,Active,1120 nM,–,–
COc1cc(NS(C)(=O)=O)ccc1Nc1c2ccccc2nc2ccccc12 [AMSACRINE],–,–,Active,–,10000 nM,IC50 (HCT-116): < 1000 nM; Kb (Calf thymus DNA [4]): 1.36 ×10⁵ /M
O=C(CCCCCCC(=O)Nc1ccccc1)NO [VORINOSTAT],–,–,–,–,4930 nM,–
COc1ccc2nc3cc(Cl)ccc3c(Nc3ccc(-c4cn(CCCCCC(=O)NO)nn4)cc3)c2c1,306 nM,29 nM,Active,3550 nM,–,–
COc1ccc2nc3cc(Cl)ccc3c(Nc3cccc(-c4cn(CCCCCC(=O)NO)nn4)c3)c2c1,224 nM,13.3 nM,Active,2940 nM,–,–
O=C(CCc1ccc(Nc2c3ccccc3nc3ccccc23)cc1)NO,134 nM,99.3 nM,Active,750 nM,29100 nM,inhibition [5]: Active; IC50 (HCT-116): 1880 nM
O=C(CCCCCCn1cc(-c2ccc(Nc3c4ccccc4nc4ccccc34)cc2)nn1)NO,3.9 nM,2.9 nM,Active,900 nM,7090 nM,IC50 (HCT-116): 2110 nM; Activity (Calf thymus DNA [6]): 430 nm; Activity (Calf thymus DNA [7]): Active; Kb (Calf thymus DNA [4]): 1.67 ×10⁵ /M; Activity (U-937 [8]): Active; Activity (U-937 [9]): Active; Activity (U-937 [10]): Active; Activity (U-937 [11]): Active; Kq (Calf thymus DNA [12]): 1.56 ×10⁵ /M
O=C(CCCCCCn1cc(-c2ccc(Nc3c4ccccc4nc4ccccc34)cc2)nn1)NOC1CCCCO1 (configuration not stated),–,–,–,21400 nM,–,–
